{"source": "ChEMBL document CHEMBL1132468", "about": "“5-(Tryptophyl)amino-1,3-dioxoperhydropyrido[1,2-c]pyrimidine-based potent and selective CCK(1) receptor antagonists: structural modifications at the tryptophan domain” (J Med Chem, 1999)", "key": {"Rattus norvegicus [1]": {"system": "Rattus norvegicus", "experiment": "Compound (CCK1 antagonist) was administered intraperitoneally for the effect of increase in plasma lipase activity induced by caerulein in rat"}, "Rattus norvegicus [2]": {"system": "Rattus norvegicus", "experiment": "Compound (CCK1 antagonist) was administered intraperitoneally for the effect of increase in plasma amylase activity induced by caerulein in rat", "assay_type": "functional", "outline": "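Male Wistar rats (190–210 g), fasted 24 h, given four sc caerulein injections (10 µg/kg) at hourly intervals. Antagonist given ip (0.25 mL/100 g; 0.1 or 1 mg/kg) 30 min before the first caerulein dose. Blood taken 3 h after the last injection. Plasma amylase and lipase measured by commercial kits, in IU/mL. Statistics by ANOVA with Scheffé's test against caerulein alone.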"}, "Rattus norvegicus [3]": {"system": "Rattus norvegicus", "experiment": "Compound (CCK1 antagonist) was administered orally for the effect of increase in plasma amylase activity induced by caerulein in rat.", "assay_type": "functional", "outline": "(§1)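 Caerulein pancreatitis in fasted (24 h) male Wistar rats (190–210 g): four hourly sc injections of 10 µg/kg. Antagonist dosed orally (0.25 mL/100 g; 0.1 or 1 mg/kg) 60 min before the first caerulein injection. Plasma drawn 3 h after the final injection. Amylase and lipase activities read with commercial kits, in IU/mL. Comparisons by ANOVA plus Scheffé's test against caerulein.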"}, "Rattus norvegicus [4]": {"system": "Rattus norvegicus", "experiment": "Compound (CCK1 antagonist) was administered orally for the effect of increase in plasma lipase activity induced by caerulein in rat", "assay_type": "functional", "outline": "as §1"}}, "note": "Residues, ends and D or L forms follow the SMILES beside them.", "data": [{"smiles": "CSCC[C@H](NC(=O)[C@H](Cc1c[nH]c2ccccc12)NC(=O)CNC(=O)[C@@H](NC(=O)[C@H](Cc1ccc(OS(=O)(=O)O)cc1)NC(=O)[C@H](CC(=O)O)NC(=O)[C@H](CCC(N)=O)NC(=O)[C@@H]1CCC(=O)N1)[C@@H](C)O)C(=O)N[C@@H](CC(=O)O)C(=O)N[C@@H](Cc1ccccc1)C(N)=O", "note": "[CAERULIN] (HELM PEPTIDE1{[Glp].Q.D.[O=C([C@H](Cc1ccc(OS(=O)(=O)O)cc1)N[*:1])[*:2]].T.G.W.M.D.F.[am]}$$$$V2.0)", "values": [{"measurement": "Increase in plasma lipase", "setting": "Rattus norvegicus [1]", "value": 3100, "unit": "IU ml-1"}, {"measurement": "Increase in plasma amylase", "setting": "Rattus norvegicus [2]", "value": 52101, "unit": "IU ml-1"}, {"measurement": "Increase in plasma amylase", "setting": "Rattus norvegicus [3]", "value": 39293, "unit": "IU ml-1"}, {"measurement": "Increase in plasma lipase", "setting": "Rattus norvegicus [4]", "value": 2801, "unit": "IU ml-1"}]}]}
